Results from ChEMBL document CHEMBL1129609, “Synthesis and antiviral activity evaluation of some new aminoadamantane derivatives. 2” (1996).
≈ marks a conversion by molar mass, not a printed value.

Legend:
[1] = system: Human immunodeficiency virus 2; test: Antiviral activity against HIV-2 virus infected CEM cell lines.; assay type: functional, CCRF-CEM
CCRF-CEM [2] = test: Cytotoxicity against CEM cell lines.; assay type: functional; conditions: Homo sapiens
[3] = system: Human immunodeficiency virus 1; test: Antiviral activity against HIV-1 virus infected CEM cell lines.; assay type: functional, CCRF-CEM
Human alphaherpesvirus 1 [4] = test: Antiviral activity against HSV-1 virus infected HEF cell lines.; assay type: functional
Outline: (§1)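 Human embryonic fibroblasts, from embryonic lung or embryonic skin-muscle, infected with the virus. Endpoint is the minimum inhibitory concentration that reduces virus-induced cytopathicity by 50%. Values are averages of at least two separate experiments.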

Human alphaherpesvirus 2 = test: Antiviral activity against HSV-2 virus infected HEF cell lines.; assay type: functional; outline: as §1
Human alphaherpesvirus 1 [5] = test: Antiviral activity against TK-HSV-1 virus infected HEF cell lines.; assay type: functional; outline: as §1
HEF [6] = test: Effects on cell morphology of HEF cell lines.; assay type: functional; conditions: Homo sapiens
Outline: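 Human embryonic skin-muscle fibroblasts were examined under the microscope for changes in normal cell morphology. The value is the minimum concentration causing a microscopically detectable alteration, averaged from at least two separate experiments.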

Vaccinia virus = test: Antiviral activity against vaccinia virus infected HEF cell lines.; assay type: functional; conditions: Orthopoxvirus vaccinia; outline: as §1
Enterovirus C = test: Antiviral activity against polio 1 virus infected HeLa cell lines.; assay type: functional
Outline: (§2)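 Vero (African green monkey kidney), HeLa (human epithelial) or HEL (human embryonic lung) cell monolayers infected with the virus. Readout is the minimum inhibitory concentration that reduces virus-induced cytopathicity by 50%. Values are averages of at least two separate experiments.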

[7] = system: Vesicular stomatitis virus; test: Antiviral activity against vesicular stomatitis virus infected HeLa cell lines.; assay type: functional; outline: as §2
Coxsackievirus B4 [8] = test: Antiviral activity against Coxsackie B4 virus infected HeLa cell lines.; assay type: functional; conditions: Enterovirus B; outline: as §2
Human betaherpesvirus 5 = test: Antiviral activity against HCMV virus infected HEL cell lines.; assay type: functional; outline: as §2
Human alphaherpesvirus 3 [9] = test: Antiviral activity against TK+VZV virus infected HEL cell lines.; assay type: functional; outline: as §2
Human alphaherpesvirus 3 [10] = test: Antiviral activity against TK-VZV virus infected HEL cell lines.; assay type: functional; outline: as §2
HEL [11] = test: Inhibition of HEL cell proliferation.; assay type: functional; conditions: Homo sapiens
Outline: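 Human embryonic lung fibroblasts were used for the proliferation assay. The value is the concentration that reduces cell proliferation by 50%, averaged from at least two separate experiments.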

MDCK [12] = test: Antiviral activity tested against influenza A,H1N1 virus infected MDCK cell lines.; assay type: functional; conditions: Canis lupus familiaris
[13] = Antiviral activity against influenza A,H3N2 virus infected MDCK cell lines.; assay type: functional
Influenza B virus = test: Antiviral activity against influenza B virus infected MDCK cell lines.; assay type: functional
MDCK [14] = test: Antiviral activity of compound was tested against morphology virus infected MDCK cell lines.; assay type: functional; conditions: Canis lupus familiaris
Semliki Forest virus = test: Antiviral activity against Semliki forest virus infected Vero cell lines.; assay type: functional; outline: as §2
Coxsackievirus B4 [15] = test: Antiviral activity against Coxsackie B4 virus infected vero cell lines.; assay type: functional; conditions: Enterovirus B; outline: as §2
Vero [16] = test: Effects on cell morphology of Vero cell lines.; assay type: functional; conditions: Chlorocebus sabaeus
Outline: (§3)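 HeLa (human epithelial) or Vero (African green monkey kidney) cells were examined under the microscope for changes in normal morphology. The value is the minimum concentration causing a detectable alteration, averaged from at least two separate experiments.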

Human respirovirus 3 = test: Antiviral activity against parainfluenza 3 virus infected Vero cell lines.; assay type: functional; outline: as §2
[17] = system: Mammalian orthoreovirus 1; test: Antiviral activity against Reo 1 virus infected vero cell lines.; assay type: functional; outline: as §2
Sindbis virus = test: Antiviral activity against sindbis virus infected Vero cell lines.; assay type: functional; outline: as §2
[18] = Antiviral activity against influenza A,H2N2 virus infected MDCK cell lines.; assay type: functional
HeLa [19] = test: Effects on cell morphology of HeLa cell lines.; assay type: functional; conditions: Homo sapiens; outline: as §3
[20] = system: Vesicular stomatitis virus; test: Antiviral activity against vesicular stomatitis virus infected HEF cell lines.; assay type: functional; outline: as §1
CCRF-CEM [21] = test: Antiviral activity of compound was tested against viability virus infected CEM cell lines.; assay type: functional; conditions: Homo sapiens
CCRF-CEM [22] = test: Antiviral activity of compound were tested against HIV-2 virus infected CEM cell lines.; assay type: functional; conditions: Homo sapiens
HEF [23] = test: Antiviral activity of compound was tested against HSV-2 virus infected HEF cell lines.; assay type: functional; conditions: Homo sapiens; outline: as §1
HEF [24] = test: Antiviral activity of compound was tested against TK-HSV-1 virus infected HEF cell lines.; assay type: functional; conditions: Homo sapiens; outline: as §1
HEF [25] = test: Antiviral activity of compound was tested against morphology virus infected HEF cell lines.; assay type: functional; conditions: Homo sapiens
HEF [26] = test: Antiviral activity of compound was tested against vaccinia virus infected HEF cell lines.; assay type: functional; conditions: Homo sapiens; outline: as §1
HEL [27] = test: Antiviral activity of compound was tested against proliferation virus infected HEL cell lines.; assay type: functional; conditions: Homo sapiens
HeLa [28] = test: Antiviral activity of compound was tested against morphology virus infected HeLa cell lines.; assay type: functional; conditions: Homo sapiens
HeLa [29] = test: Antiviral activity of compound was tested against polio-1 virus infected HeLa cell lines.; assay type: functional; conditions: Homo sapiens; outline: as §2
HEL [30] = test: Antiviral activity of compound was tested against HCMV virus infected HEL cell lines.; assay type: functional; conditions: Homo sapiens; outline: as §2
HEL [31] = test: Antiviral activity of compound was tested against TK+VZV virus infected HEL cell lines.; assay type: functional; conditions: Homo sapiens; outline: as §2
HEL [32] = test: Antiviral activity of compound was tested against TK-VZV virus infected HEL cell lines.; assay type: functional; conditions: Homo sapiens; outline: as §2
HeLa [33] = test: Antiviral activity of compound was tested against Coxsackie B4 virus infected HeLa cell lines.; assay type: functional; conditions: Homo sapiens; outline: as §2
MDCK [34] = test: Antiviral activity of compound was tested against influenza A,H3N2 virus infected MDCK cell lines.; assay type: functional; conditions: Canis lupus familiaris
MDCK [35] = test: Antiviral activity of compound was tested against influenza […] virus infected MDCK cell lines; assay type: functional; conditions: Canis lupus familiaris
Vero [36] = test: Antiviral activity of compound was tested against sindbis virus infected vero cell lines.; assay type: functional; conditions: Chlorocebus sabaeus; outline: as §2
Vero [37] = test: Antiviral activity of compound were tested against semliki forest virus infected vero cell lines.; assay type: functional; conditions: Chlorocebus sabaeus; outline: as §2
Vero [38] = test: Antiviral activity of compound was tested against Coxsackie B4 virus infected vero cell lines.; assay type: functional; conditions: Chlorocebus sabaeus; outline: as §2
Vero [39] = test: Antiviral activity of compound was tested against parainfluenza 3,[…] virus infected Vero cell lines.; assay type: functional; conditions: Chlorocebus sabaeus; outline: as §2
Vero [40] = test: Antiviral activity of compound was tested against reo1 virus infected vero cell lines.; assay type: functional; conditions: Chlorocebus sabaeus; outline: as §2
Vero [41] = test: Antiviral activity of compound was tested against morphology virus infected Vero cell lines.; assay type: functional; conditions: Chlorocebus sabaeus
CCRF-CEM [42] = test: Antiviral activity of compound was tested against HIV-1 virus infected CEM cell lines.; assay type: functional; conditions: Homo sapiens

C1CNC(C23CC4CC(CC(C4)C2)C3)C1 (stereo unspecified)
MIC50 [1]: > 40 µg/mL | MIC50 (CCRF-CEM [2]): 56 µg/mL (≈ 273 µM) | MIC50 [3]: > 40 µg/mL | MIC50 (Human alphaherpesvirus 1 [4]): > 40 µg/mL | MIC50 (Human alphaherpesvirus 2): > 40 µg/mL | MIC50 (Human alphaherpesvirus 1 [5]): > 40 µg/mL | MIC50 (HEF [6]): 100 µg/mL (≈ 487 µM) | MIC50 (Vaccinia virus): > 40 µg/mL | MIC50 (Enterovirus C): > 100 µg/mL | MIC50 [7]: > 100 µg/mL | MIC50 (Coxsackievirus B4 [8]): > 100 µg/mL | MIC50 (Human betaherpesvirus 5): > 50 µg/mL | MIC50 (Human alphaherpesvirus 3 [9]): > 50 µg/mL | MIC50 (Human alphaherpesvirus 3 [10]): > 50 µg/mL | MIC50 (HEL [11]): > 50 µg/mL | MIC50 (MDCK [12]): 15.8 µg/mL (≈ 76.9 µM) | MIC50 [13]: 12.4 µg/mL (≈ 60.4 µM) | MIC50 (Influenza B virus): 12 µg/mL (≈ 58.4 µM) | MIC50 (MDCK [14]): 250 µg/mL (≈ 1220 µM) | MIC50 (Semliki Forest virus): > 200 µg/mL | MIC50 (Coxsackievirus B4 [15]): > 200 µg/mL | MIC50 (Vero [16]): 400 µg/mL (≈ 1950 µM) | MIC50 (Human respirovirus 3): > 200 µg/mL | MIC50 [17]: > 200 µg/mL | MIC50 (Sindbis virus): > 200 µg/mL | MIC50 [18]: 0.6 µg/mL (≈ 2.92 µM) | MIC50 (HeLa [19]): > 200 µg/mL | MIC50 [20]: > 40 µg/mL

CCN1CCOCC12C1CC3CC(C1)CC2C3 (stereo unspecified)
MIC50 (CCRF-CEM [21]): > 200 µg/mL | MIC50 (CCRF-CEM [22]): > 200 µg/mL | MIC50 (Human alphaherpesvirus 1 [4]): > 400 µg/mL | MIC50 (HEF [23]): > 400 µg/mL | MIC50 (HEF [24]): > 400 µg/mL | MIC50 (HEF [25]): > 400 µg/mL | MIC50 (HEF [26]): > 400 µg/mL | MIC50 (HEL [27]): > 50 µg/mL | MIC50 (HeLa [28]): > 400 µg/mL | MIC50 (HeLa [29]): > 400 µg/mL | MIC50 [7]: > 400 µg/mL | MIC50 (HEL [30]): > 50 µg/mL | MIC50 (HEL [31]): > 50 µg/mL | MIC50 (HEL [32]): > 50 µg/mL | MIC50 (HeLa [33]): > 400 µg/mL | MIC50 (MDCK [12]): > 10 µg/mL | MIC50 (MDCK [34]): > 57 µg/mL | MIC50 (MDCK [35]): > 80 µg/mL | MIC50 (MDCK [14]): > 250 µg/mL | MIC50 (Vero [36]): > 400 µg/mL | MIC50 (Vero [37]): > 400 µg/mL | MIC50 (Vero [38]): > 400 µg/mL | MIC50 (Vero [39]): > 400 µg/mL | MIC50 (Vero [40]): > 400 µg/mL | MIC50 [18]: 10.5 µg/mL (≈ 44.6 µM) | MIC50 (Vero [41]): > 400 µg/mL | MIC50 (CCRF-CEM [42]): 158 µg/mL (≈ 671 µM) | MIC50 [20]: > 400 µg/mL
